Screening results: PubChem, several laboratories
MEX-5 binding – C. elegans MEX-5 TCR-2 RNA binding activity | AID 1832 | MEX-5/FITC-TCR2 RNA binding, fluorescence polarization; stronger effect = lower value | 300,000 tested, 0.38% active | activity score (negative = inhibition of binding), % at 10 µM | Q9XUB2;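 active = inhibition past about -25% in most replicates, and total fluorescence under double the plate's negative control median, limit read from the data; inconclusive = replicates evenly split on the limit, or fluorescence at least double controls; inactive = too little inhibition in most replicates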
Runt-CBFb FRET – blocks binding of human RUNX1 Runt domain to CBFb. Q01196+Q13951. Cerulean-Runt/Venus-CBFb FRET ratio 530/480, 1 h. inhibition, % at 20 µM. 220,000 tested, 0.46% active. AID 1496;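 active = inhibition over about 50% at 20 µM in the single-dose screen, limit read from the data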
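Assay system: Cerulean-Runt domain / Medium: Tris 50 mM pH 7.5, KCl, K2SO4, 0.01% BSA / Timing: protein complex preformed 1 h, compound exposure 1 h, room temperature, dark / Measured by: FRET, excitation 422 nm, emission at 530 and 480 nm / Evaluation: loss of energy transfer signal / Control set: 5 µM unlabeled CBFb as full-inhibition high control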
Runt-SMMHC FRET – Runt domain-CBFb-SMMHC interaction inhibition; Q01196+Q13951; Cerulean-Runt/Venus-CBFb-SMMHC FRET ratio 530/480, 1 h; inhibition, % at 20 µM; 220,000 tested, 0.74% active;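 active = mean inhibition across duplicate retests at 20 µM reaching about 50%, limit read from the data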;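 also: inhibitors lower the FRET ratio by blocking Runt binding to CBFb-SMMHC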
RanGTP-Impb inh – inhibitors of RanGTP-importin-beta interaction, primary screen, biochemical, FRET, CFP-Ran, YFP-importin-beta, homogeneous; cell-free CFP-Ran/YFP-importin-beta FRET ratio; inhibition, % (concentration not given with the values); 300,000 tested, 1.1% active; AID 2216;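 active = more than half of the replicate wells show a fall in the fluorescence ratio signal beyond about 16%, limit read from the data, passing the limit was not always enough; inconclusive = exactly half of the replicate wells pass the set limit; inactive = fewer than half of replicates pass the limit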
PKD1 inh – PKD1 (human) kinase inhibition; Q15139; PKD1 kinase fluorescence polarization assay; inhibition, % (concentration not given with the values); 200,000 tested, 0.056% active
EBV gp42 inh – EBV gp42 inhibition. inhibition, % (tested at 21.74 µM). Fluorescence polarization binding assay, mP read-out. 220,000 tested, 0.42% active. Q1HVG2
Target sequence (Q1HVG2 whole entry, looked up): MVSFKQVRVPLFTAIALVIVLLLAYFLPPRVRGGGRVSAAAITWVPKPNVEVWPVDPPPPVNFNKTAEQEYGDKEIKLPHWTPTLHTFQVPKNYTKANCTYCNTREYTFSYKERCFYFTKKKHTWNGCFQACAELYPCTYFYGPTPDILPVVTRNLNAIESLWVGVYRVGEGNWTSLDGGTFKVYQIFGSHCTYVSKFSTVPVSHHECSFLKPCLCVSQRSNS
A number is an active result; – = inactive; ? = inconclusive; · = no result shown. Compounds with a hit are over-represented: about 2% of the library has one in this group of screens. Rule as the data show it, unless noted: active = inhibition above about 50%; inactive = the rest.

SMILES	MEX-5 binding	Runt-CBFb FRET	Runt-SMMHC FRET	RanGTP-Impb inh	PKD1 inh	EBV gp42 inh
CCC(C)/C=C/C1=CC2=C(Cl)C(=O)C3(C)OC(=O)C(C(=O)C(C)C(C)O)C3C2=CO1 (stereo not drawn)	–	–	85	88	–	–
Cc1cc(=O)[nH]c(N/N=C/c2ccc(O)c(O)c2)n1	-42	·	·	–	·	·
Cc1c(-c2cccc(Cl)c2)nc2ccccc2c1C(=O)OC/C(O)=C(\C#N)c1nc2ccccc2[nH]1	–	–	54	–	–	–
Cc1onc(-c2ccc(Cl)cc2)c1-c1ccnc(SCC(=O)Nc2ccc(C(C)C)cc2)n1	–	–	–	–	·	–
CCN(CC)c1ccc(/C=N/Nc2nn[nH]n2)cc1	–	–	–	–	·	–
CCCCC1=CC2=C(c3ccco3)C(=O)C(C)(OC(=O)c3ccc(OC)cc3)C(=O)C2=CN1Cc1ccccc1 (stereo not drawn)	–	–	–	–	·	52
COc1cc(CN2CCN(c3cccc(C)c3C)CC2)cc(OC)c1O	–	–	–	–	–	111
CCN1CCc2c(sc(NC(=S)NC(=O)c3ccco3)c2C(N)=O)C1	–	–	58	163	·	–
C=CCN1CC(c2nc3ccccc3n2CCOc2ccccc2)CC1=O (stereo not drawn)	–	–	–	–	–	58
COc1ccc(C(=O)C2CCCN(C(=O)c3cccc(N4CCCC4=O)c3)C2)cc1OC (stereo not drawn)	–	·	·	–	·	·
Cc1cccc(N2CCN(Cc3ccoc3)CC2)c1C	–	–	–	?	–	–
O=c1[nH]c(/C=C\c2ccc(O)c(O)c2)nc(O)c1[N+](=O)[O-]	-30	·	·	–	·	·
COc1ccc(S(=O)(=O)NCCc2cn3nc(C)c(C)nc3n2)cc1	–	·	·	?	·	·
Cc1sc2ncnc(N3CCC(C(=O)N(CC(C)C)c4nc5ccccc5s4)CC3)c2c1C	–	·	·	–	·	·
CCCC(=O)OCC(=O)c1[nH]c(C)c(C(C)=O)c1C	–	–	–	–	–	–
CN=c1scc(-c2ccccc2F)n1/N=C(\C)c1cccnc1	–	–	–	–	–	–
N/C(=N\NC(=O)c1cccs1)c1cc2ccccc2oc1=O	–	–	–	?	–	–
O=S(=O)(c1ccc2nc(-c3ccco3)c(-c3ccco3)nc2c1)N1CCOCC1	–	–	–	–	–	–
CCN1CCc2c(sc(NC(=O)c3ccc(S(=O)(=O)N(CC)c4ccccc4)cc3)c2C(N)=O)C1	–	·	·	72	·	·
Oc1ccccc1N1CCN(C(c2ccccc2)c2ccccc2)CC1	–	·	·	?	·	·
COc1ccc(/C=N/NC(=O)c2cc(C(C)(C)C)[nH]n2)cc1COc1ccc(F)cc1F	–	–	–	51	–	–
COc1ccc(C(=O)N/C(=C/c2cccs2)C(=O)NN)cc1OC	–	–	–	–	·	–
Nc1c(C(=O)O)ccc2c1C(=O)c1ccccc1C2=O	–	–	–	–	–	–
CCOC(=O)c1c(NC(=S)Nc2ccc(Cl)cc2)sc2c1CCN(C)C2	·	98	164	·	–	–
Oc1cccc(Nc2nc(O)c(/C=C3\C=Nc4ccccc43)s2)c1	·	–	–	·	·	–
SMILES	MEX-5 binding	Runt-CBFb FRET	Runt-SMMHC FRET	RanGTP-Impb inh	PKD1 inh	EBV gp42 inh
CCN(CC)S(=O)(=O)c1ccc(C(=O)/C=C/c2ccc(-c3ccc([N+](=O)[O-])cc3)o2)cc1	–	–	–	–	·	86
CC(=O)c1nn(-c2cccc(Br)c2)cc1C(=O)c1ccc(Cl)cc1	–	–	–	–	–	–
Nc1c(NCc2ccccc2)c(=O)[nH]c(=O)n1Cc1ccccc1	–	–	–	–	–	–
CC(C)CCNC(=O)C(=O)Nc1ccccc1	–	–	–	–	–	–
COc1ccc(N=Nc2nc3ccc(Br)cc3n2C)cc1	-50	–	–	–	–	51
N=c1oc2cc(O)ccc2cc1C(=O)Nc1ccc(F)cc1	–	·	·	170.9	·	·
COc1ccccc1CCNC(=O)C(=O)NCCC1CCCCN1S(=O)(=O)c1ccccc1 (stereo not drawn)	–	·	·	37.2	·	·
Cc1ccc(C(=O)O)cc1-n1c(C)cc(C=O)c1C	–	–	90	–	–	–
COc1ccc(OC)c(N=Cc2c(O)c3ccccc3oc2=O)c1	-29	·	·	–	·	·
O=C(CC1C(=O)NCCN1Cc1ccccc1C(F)(F)F)NCCN1CCCCC1=O (stereo not drawn)	–	·	·	–	·	·
CCN(C(=O)COC(=O)Cc1c[nH]c2ccccc12)c1c(N)n(Cc2ccccc2)c(=O)[nH]c1=O	–	·	·	–	·	·
